Measured values as given in ChEMBL document CHEMBL1129589, “Anti-inflammatory 17beta-thioalkyl-16alpha,17alpha-ketal and -acetal androstanes: a new class of airway selective steroids for the treatment of asthma” (J Med Chem, 1996).
pEC50, pIC50: −log10 of the molar value.

Assays:
Rattus norvegicus [1] = experiment: In vivo inhibition of Rat lung edema following i.t. administration.; format: functional; conditions: inhaled or nasal
H35 = experiment: Induction of tyrosine aminotransferase activity in cultured rat liver H4IIE cells.; format: functional; conditions: read-out: ED50 (the source's name)
In short: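 Confluent H4IIE rat hepatoma cells (4-day culture) incubated overnight with steroid at 0-100 nM, in triplicate wells. Lysate equilibrated at 37 °C with α-ketoglutarate and pyridoxal phosphate in phosphate buffer, pH 7.3.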

Rattus norvegicus [2] = experiment: In vivo suppression of thymus weight by 30% following i.t. administration.; format: functional; conditions: inhaled or nasal
In short: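 Male Sprague-Dawley rats (~350 g, six per group) dosed intratracheally under halothane anesthesia at 0 and 24 h. Vehicle: 1% carboxymethyl cellulose/0.2% Tween 80 suspension, sonicated. First dose given with saline, second with Sephadex G200 (final 5 mg/mL). Rats killed at 48 h; lungs and thymus weighed. Doses reducing Sephadex-induced edema and thymus weight by 30% calculated.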

Glucocorticoid receptor = biological target: T1, Glucocorticoid receptor (Rattus norvegicus, UniProt P06536); experiment: Steroid binding against the rat thymus glucocorticoid receptor
T1 sequence (P06536 whole entry): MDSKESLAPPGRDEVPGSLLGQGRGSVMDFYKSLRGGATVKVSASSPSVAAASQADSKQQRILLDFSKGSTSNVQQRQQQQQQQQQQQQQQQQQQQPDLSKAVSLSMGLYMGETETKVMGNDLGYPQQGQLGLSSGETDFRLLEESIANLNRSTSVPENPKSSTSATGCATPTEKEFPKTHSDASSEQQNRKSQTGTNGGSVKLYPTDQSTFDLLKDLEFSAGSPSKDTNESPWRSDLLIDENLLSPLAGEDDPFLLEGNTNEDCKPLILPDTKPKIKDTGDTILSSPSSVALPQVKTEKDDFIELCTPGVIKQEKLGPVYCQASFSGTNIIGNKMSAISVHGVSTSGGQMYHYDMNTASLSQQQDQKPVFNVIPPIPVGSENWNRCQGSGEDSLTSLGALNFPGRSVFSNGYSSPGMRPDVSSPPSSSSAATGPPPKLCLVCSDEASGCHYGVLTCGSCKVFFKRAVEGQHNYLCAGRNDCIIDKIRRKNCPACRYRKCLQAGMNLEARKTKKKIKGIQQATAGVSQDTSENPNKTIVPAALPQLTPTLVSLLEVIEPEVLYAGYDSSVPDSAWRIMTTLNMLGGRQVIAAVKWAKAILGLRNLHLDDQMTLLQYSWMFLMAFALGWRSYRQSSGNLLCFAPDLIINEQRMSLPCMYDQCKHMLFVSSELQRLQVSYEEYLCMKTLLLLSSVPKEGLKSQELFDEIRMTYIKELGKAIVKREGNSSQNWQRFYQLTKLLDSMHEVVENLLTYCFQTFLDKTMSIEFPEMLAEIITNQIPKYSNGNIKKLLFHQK

Rattus norvegicus [3] = experiment: Selectivity ratio of Topical vs Systemic routes of administration.; format: functional
In short: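 Male Sprague-Dawley rats (about 350 g, six per group) received the steroid intratracheally under halothane. It was suspended in 1% carboxymethyl cellulose/0.2% Tween 80 and given at 0 h with saline and at 24 h with Sephadex G200 (final 5 mg/mL). At 48 h, lungs and thymus were weighed. The ratio compares doses giving 30% reduction of lung edema and of thymus weight in the same animals.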

Rattus norvegicus [4] = experiment: Selectivity ratio of Topical vs Systemic routes of administration; format: functional
In short: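 Male Sprague-Dawley rats (about 350 g, six per group) were dosed intratracheally under halothane at 0 and 24 h, as a sonicated suspension in 1% carboxymethyl cellulose/0.2% Tween 80. The first dose was given with saline, the second with Sephadex G200 (final 5 mg/mL). Lungs and thymus were weighed at 48 h. The ratio compares doses reducing edema and thymus weight by 30%, both measured in the same animals.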

## CCC[C@@H]1O[C@@H]2CC3C4CCC5=CC(=O)C=C[C@]5(C)[C@@]4(F)[C@@H](O)C[C@]3(C)[C@]2(Sc2ccccn2)O1 (stereo partly drawn)
Rattus norvegicus [1]
  ED50: > 3 mg/kg
H35
  pEC50: < 7.00
Rattus norvegicus [2]
  ED50: > 3 mg/kg
Glucocorticoid receptor
  pIC50: 7.92

## CCC[C@@H]1O[C@@H]2CC3C4CCC5=CC(=O)C=C[C@]5(C)[C@@]4(F)[C@@H](O)C[C@]3(C)[C@]2(SCC)O1 (stereo partly drawn)
Rattus norvegicus [1]
  ED50: > 3 mg/kg
Rattus norvegicus [3]
  Selectivity: >0.43
H35
  pEC50: 8.82
Rattus norvegicus [2]
  ED50: 7 mg/kg
Glucocorticoid receptor
  pIC50: 8.48

## CCC[C@@H]1O[C@@H]2CC3C4CCC5=CC(=O)CC[C@]5(C)[C@@]4(F)[C@@H](O)C[C@]3(C)[C@]2(SC)O1 (stereo partly drawn)
Rattus norvegicus [1]
  ED50: 3.6 mg/kg
H35
  pEC50: 9.15
Rattus norvegicus [2]
  ED50: 5.2 mg/kg

## CCCC1O[C@@H]2C[C@H]3[C@@H]4CCC5=CC(=O)C=C[C@]5(C)[C@H]4[C@@H](O)C[C@]3(C)[C@]2(C(=O)CO)O1 (stereo partly drawn) [BUDESONIDE]
Rattus norvegicus [1]
  ED50: 0.39 mg/kg
Rattus norvegicus [3]
  Selectivity: 0.4
H35
  pEC50: 9.70
Rattus norvegicus [2]
  ED50: 0.96 mg/kg
Glucocorticoid receptor
  pIC50: 8.54

## CCC[C@@H]1O[C@@H]2CC3C4CCC5=CC(=O)C=C[C@]5(C)[C@@]4(F)[C@@H](O)C[C@]3(C)[C@]2(SCF)O1 (stereo partly drawn)
Rattus norvegicus [1]
  ED50: > 3 mg/kg
Rattus norvegicus [3]
  Selectivity: >0.75
H35
  pEC50: 8.92
Rattus norvegicus [2]
  ED50: 4 mg/kg
Glucocorticoid receptor
  pIC50: 8.48

## CC=C[C@@H]1O[C@@H]2C[C@H]3[C@@H]4CCC5=CC(=O)C=C[C@]5(C)[C@@]4(F)[C@@H](O)C[C@]3(C)[C@]2(SC)O1
Rattus norvegicus [1]
  ED50: > 3 mg/kg
Rattus norvegicus [3]
  Selectivity: >2.73
H35
  pEC50: 8.96
Rattus norvegicus [2]
  ED50: 1.1 mg/kg
Glucocorticoid receptor
  pIC50: 8.74

## CCC[C@@H]1O[C@@H]2CC3C4CCC5=CC(=O)C=C[C@]5(C)[C@@]4(F)[C@@H](O)C[C@]3(C)[C@]2(SC)O1 (stereo partly drawn)
Rattus norvegicus [1]
  ED50: > 1 mg/kg
Rattus norvegicus [3]
  Selectivity: >0.56
H35
  pEC50: 8.77
Rattus norvegicus [2]
  ED50: 1.8 mg/kg
Glucocorticoid receptor
  pIC50: 8.77

## CCS[C@]1(SC)CC[C@H]2[C@@H]3CCC4=CC(=O)C=C[C@]4(C)[C@@]3(F)[C@@H](O)C[C@@]21C
Rattus norvegicus [1]
  ED50: 2.1 mg/kg
Rattus norvegicus [3]
  Selectivity: 1.91
H35
  pEC50: 8.70
Rattus norvegicus [2]
  ED50: 1.1 mg/kg
Glucocorticoid receptor
  pIC50: 8.64

## CCC[C@@H]1O[C@@H]2CC3C4C[C@H](F)C5=CC(=O)C=C[C@]5(C)[C@@]4(F)[C@@H](O)C[C@]3(C)[C@]2(SCF)O1 (stereo partly drawn)
Rattus norvegicus [1]
  ED50: 0.3 mg/kg
Rattus norvegicus [3]
  Selectivity: 0.065
H35
  pEC50: 9.52
Rattus norvegicus [2]
  ED50: 4.6 mg/kg
Glucocorticoid receptor
  pIC50: 8.66

## CCC[C@@H]1O[C@@H]2CC3C4C[C@H](F)C5=CC(=O)C=C[C@]5(C)[C@@]4(F)[C@@H](O)C[C@]3(C)[C@]2(SC)O1 (stereo partly drawn)
Rattus norvegicus [1]
  ED50: 0.11 mg/kg
Rattus norvegicus [3]
  Selectivity: 0.2
H35
  pEC50: 9.40
Rattus norvegicus [2]
  ED50: 0.54 mg/kg
Glucocorticoid receptor
  pIC50: 8.62

## CC1(C)O[C@@H]2C[C@H]3[C@@H]4C[C@H](F)C5=CC(=O)C=C[C@]5(C)[C@@]4(F)[C@@H](O)C[C@]3(C)[C@]2(SCF)O1
Rattus norvegicus [1]
  ED50: 0.07 mg/kg
Rattus norvegicus [3]
  Selectivity: 0.037
H35
  pEC50: 9.00
Rattus norvegicus [2]
  ED50: 1.9 mg/kg
Glucocorticoid receptor
  pIC50: 8.37

## CCC[C@@H]1O[C@@H]2CC3C4C[C@H](F)C5=CC(=O)CC[C@]5(C)[C@@]4(F)[C@@H](O)C[C@]3(C)[C@]2(SC)O1 (stereo partly drawn)
Rattus norvegicus [1]
  ED50: 0.06 mg/kg
Rattus norvegicus [3]
  Selectivity: 0.06
H35
  pEC50: 9.52
Rattus norvegicus [2]
  ED50: 1 mg/kg
Glucocorticoid receptor
  pIC50: 8.66

## CS[C@@]12OC(C)(C)O[C@@H]1CC1C3C[C@H](F)C4=CC(=O)C=C[C@]4(C)[C@@]3(F)[C@@H](O)C[C@@]12C (stereo partly drawn)
Rattus norvegicus [1]
  ED50: 1.3 mg/kg
Rattus norvegicus [3]
  Selectivity: 0.4
H35
  pEC50: 9.70
Rattus norvegicus [2]
  ED50: 3.2 mg/kg
Glucocorticoid receptor
  pIC50: 8.66

## CS[C@@]12OC(C)(C)O[C@@H]1CC1C3CCC4=CC(=O)C=C[C@]4(C)[C@@]3(F)[C@@H](O)C[C@@]12C (stereo partly drawn)
Rattus norvegicus [1]
  ED50: 0.3 mg/kg
Rattus norvegicus [3]
  Selectivity: 0.33
H35
  pEC50: 9.70
Rattus norvegicus [2]
  ED50: 0.9 mg/kg
Glucocorticoid receptor
  pIC50: 8.80

## CC1(C)O[C@@H]2CC3C4CCC5=CC(=O)C=C[C@]5(C)[C@@]4(F)[C@@H](O)C[C@]3(C)[C@]2(Sc2ccccn2)O1 (stereo partly drawn)
Rattus norvegicus [1]
  ED50: > 3 mg/kg
H35
  pEC50: 7.30
Rattus norvegicus [2]
  ED50: > 3 mg/kg
Glucocorticoid receptor
  pIC50: 7.66

## CCC(=O)O[C@]1(C(=O)SCF)C(C)C[C@H]2[C@@H]3C[C@H](F)C4=CC(=O)C=C[C@]4(C)[C@@]3(F)[C@@H](O)C[C@@]21C (single isomer, unassigned) [FLUTICASONE PROPIONATE]
Rattus norvegicus [1]
  ED50: 0.05 mg/kg
H35
  pEC50: 10.00
Rattus norvegicus [2]
  ED50: 0.47 mg/kg

## CCC[C@@H]1O[C@@H]2CC3C4CCC5=CC(=O)C=C[C@]5(C)[C@@]4(F)[C@@H](O)C[C@]3(C)[C@]2([S+](C)[O-])O1 (stereo partly drawn)
Rattus norvegicus [1]
  ED50: > 3 mg/kg
Rattus norvegicus [4]
  Selectivity: >1
H35
  pEC50: 7.64
Rattus norvegicus [2]
  ED50: 3 mg/kg
Glucocorticoid receptor
  pIC50: 8.49

## CC1(C)O[C@@H]2C[C@H]3[C@@H]4CCC5=CC(=O)C=C[C@]5(C)[C@@]4(F)[C@@H](O)C[C@]3(C)[C@]2(S(C)(=O)=O)O1
Rattus norvegicus [1]
  ED50: 2.2 mg/kg
Rattus norvegicus [3]
  Selectivity: 1.57
H35
  pEC50: 7.89
Rattus norvegicus [2]
  ED50: 1.4 mg/kg
Glucocorticoid receptor
  pIC50: 8.28

## CCC[C@@H]1O[C@@H]2CC3C4CCC5=CC(=O)C=C[C@]5(C)[C@@]4(F)[C@@H](O)C[C@]3(C)[C@]2(SC(C)C)O1 (stereo partly drawn)
Rattus norvegicus [1]
  ED50: > 3 mg/kg
H35
  pEC50: 8.15
Rattus norvegicus [2]
  ED50: > 3 mg/kg
Glucocorticoid receptor
  pIC50: 8.26
